Experimental data published in PubChem BioAssay AID602268 (Broad Institute, 2012).
Values joined by “and” are separate entries in the source; they are usually repeats but may differ in a detail not shown here. Equal entries are not always repeated. Active and inactive are the calls of the source.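 Rule for the calls: active = compounds lowering reporter light with a fitted half-maximal dose no more than twice the top dose tested; inconclusive = flat curve at 30 to 70% inhibition, or poor fit; inactive = the rest.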

Columns and labels:
[1] = test system: NIH3T3-HGL HSE-luciferase, MG132-induced, luminescence 8 h; assay: inhibition of MG132-induced HSE-luciferase signal, dose response, cell-based, NIH3T3, luminescence, dry powder samples (AID 602268)
In short: (§1)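 Assay system: NIH3T3-HGL mouse fibroblasts with heat shock element-driven eGFP–firefly luciferase / Quantity: 4,000 cells per well / Buffer or medium: Opti-MEM with 2.5% FBS / Also added: MG132 proteasome inhibitor stressor, 2.5 µM final / Incubation: cells 24 h, compound 30 min, then MG132 8 h / Technique: luciferase luminescence, Steady-Glo reagent / Controls: Didemnin B 400 nM as positive control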

[2] = as above; conditions: NIH3T3-HGL HSE-luciferase, MG132-induced, luminescence 8 h; at 26 µM (top of the series)
In short: as §1

SMILES	AC50 [1] [nM]	activity change, negative = inhibition [2]
O=C(CCl)N1CCCC1c1ccc2c(c1)OCCO2 (stereo not given)	949	–
CC1=NNC(=O)/C1=C\c1cn(-c2ccccc2)nc1-c1ccc(Cl)cc1	1460	–
O=C1C=C(NCCN2CCOCC2)C(=O)c2cnccc21	2370	–
Oc1ccc(Br)cc1/C=N/Nc1ccccn1	1720	–
CCc1ccc(NC(=O)C2C3CCC(O3)C2C(=O)O)cc1 (stereo not given)	–	7.59% (inactive) and -9.7% (inactive)
